The text below walks through data of ChEMBL document CHEMBL4118209, “Development of autotaxin inhibitors: A series of zinc binding triazoles” (Bioorg Med Chem Lett, 2018).

In brackets after ≈: the same amount, converted by molar mass.

The nature of series [1]: Oral bioavailability in Lewis rat at 1 to 100 mg/kg dosed via gavage after 1.25 to 24 hrs. As to conditions: in vivo. Type of series: ADME, organism-based.
Series [2] in a line: Equilibrium solubility of compound at pH 6.8 by high-throughput screening method. As to conditions: buffer.
Series [3] has as its target T1, Voltage-gated inwardly rectifying potassium channel KCNH2 (Homo sapiens, UniProt Q12809). The series can be described thus: Displacement of [3H]dofetilide from human ERG expressed in HEK293 cells after 45 mins by scintillation counting method.
Series [4] can be described thus: Permeability assessed as drug absorption at 50 ug/ml after 5 hrs by PAMPA. As to conditions: at 50 µg/mL.
The target in series [5] is T2, Autotaxin (Homo sapiens, UniProt Q13822). In words: Inhibition of ATX (unknown origin) assessed as decrease in choline release.
A short description of series [6]: Intrinsic clearance in Sprague-Dawley rat liver microsomes at 1 uM by HPLC analysis. Type of series: ADME, microsome. As to conditions: read-out: CLH.
A short description of series [7]: Fraction unbound in human plasma at 5 uM after 2 to 6 hrs by rapid equilibrium dialysis method. Type of series: ADME, cell-free.
Series [8] concerns the target T1, Voltage-gated inwardly rectifying potassium channel KCNH2. In words: Inhibition of human ERG expressed in CHO-K1 cells at -90 mV holding potential by Qpatch clamp assay.
Series [9] is described as follows: Half life in Sprague-Dawley rat at 1 mg/kg, iv. The following applies: in vivo. Format: ADME, organism-based.
Series [10] is described as follows: Clearance in Sprague-Dawley rat at 1 mg/kg, iv. Format: ADME, organism-based. As to conditions: in vivo.
Series [11] is described as follows: Volume of distribution at steady state in Sprague-Dawley rat at 1 mg/kg, iv. Type of series: ADME, organism-based. The following applies: in vivo, read-out: Vdss.
Series [12] concerns Rattus norvegicus. In words: AUC (0 to infinity) in Sprague-Dawley rat at 10 mg/kg, po. Type of series: ADME, organism-based. Set-up: dose 10 mg/kg, time infinity, route oral. The following applies: in vivo.
Series [13] is described as follows: Cmax in Sprague-Dawley rat at 10 mg/kg, po. Type of series: ADME, organism-based. The arrangement: dose 10 mg/kg, route oral. As to conditions: in vivo.
A short description of series [14]: Tmax in Sprague-Dawley rat at 10 mg/kg, po. The following applies: in vivo. Format: ADME, organism-based.
Series [15] in a line: Oral bioavailability in Sprague-Dawley rat at 10 mg/kg. As to conditions: in vivo. Type of series: ADME, organism-based.
Series [16] deals with T2, Autotaxin. The series can be described thus: Inhibition of ATX in human serum assessed as reduction in LPA 18:1 levels after 3 hrs by LC-MS/MS analysis. In a few lines: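 Human serum was cleared of coagulated blood by centrifugation (2100g, 10 min, room temperature) and stored at −80 °C. It was incubated with compound (0.5 nM–10 μM) with shaking at 37 °C for 3 h. LPA was extracted into methanol with 30 mM citric acid and LPA 17:0 internal standard (0.5 µM), then quantified by LC-MS/MS (negative-ion MRM). IC50 was obtained by non-linear regression.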

The subject of series [17] is Rattus norvegicus. The series can be described thus: In vivo inhibition of ATX in Sprague-Dawley rat assessed as reduction in LPA 16:0 levels in serum at 0.3 mg/kg, po measured over 24 hrs by LCMS analysis relative to control. Type of series: functional. Put shortly: (§1)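 Male Sprague-Dawley rats (n = 6 per group) were given compound or vehicle (0.5% methyl cellulose:0.5% Tween80) orally at 5 ml/kg. Tail-vein blood was taken at various times without anticoagulant, held 30 min at room temperature, and spun at 700g for 10 min. Serum was stored at −80 °C. LPA isoforms were measured by LC-MS/MS, and PK/PD was assessed with a link model.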

The test system of series [18] is Rattus norvegicus. The series can be described thus: In vivo inhibition of ATX in Sprague-Dawley rat assessed as reduction in LPA 18:0 levels in serum at 0.3 mg/kg, po measured over 24 hrs by LCMS analysis relative to control. Type of series: functional. Put shortly:
as §1

Series [19] relates to Rattus norvegicus. The series can be described thus: In vivo inhibition of ATX in Sprague-Dawley rat assessed as reduction in LPA 18:1 levels in serum at 0.3 mg/kg, po measured over 24 hrs by LCMS analysis relative to control. Format: functional. In a few lines:
as §1

In series [20] the test system is Rattus norvegicus. The series can be described thus: In vivo inhibition of ATX in Sprague-Dawley rat assessed as reduction in LPA 24:4 levels in serum at 0.3 mg/kg, po measured over 24 hrs by LCMS analysis relative to control. Type of series: functional. As to conditions: in the assay text read “LPA 20:4” for “LPA 24:4”. Put shortly:
as §1

The subject of series [21] is Rattus norvegicus. In words: In vivo inhibition of ATX in po dosed Sprague-Dawley rat assessed as reduction in LPA 16:0 levels in serum measured over 24 hrs by LCMS analysis. Format: functional, organism-based. In a few lines: as §1
The subject of series [22] is Rattus norvegicus. The series can be described thus: In vivo inhibition of ATX in po dosed Sprague-Dawley rat assessed as reduction in LPA 18:0 levels in serum measured over 24 hrs by LCMS analysis. Format: functional, organism-based. In a few lines:
as §1

Series [23] deals with Rattus norvegicus. In words: In vivo inhibition of ATX in po dosed Sprague-Dawley rat assessed as reduction in LPA 18:1 levels in serum measured over 24 hrs by LCMS analysis. Format: functional, organism-based. In a few lines: as §1
In series [24] the test system is Rattus norvegicus. In words: In vivo inhibition of ATX in po dosed Sprague-Dawley rat assessed as reduction in LPA 24:4 levels in serum measured over 24 hrs by LCMS analysis. Type of series: functional, organism-based. As to conditions: in the assay text read “LPA 20:4” for “LPA 24:4”. Put shortly:
as §1

Series [25] is described as follows: Fraction unbound in rat plasma at 5 uM after 2 to 6 hrs by rapid equilibrium dialysis method. Type of series: ADME, cell-free.
The nature of series [26]: Intrinsic clearance in human liver microsomes at 1 uM by HPLC analysis. Type of series: ADME, microsome. The following applies: read-out: CLH.
Series [27] can be described thus: Thermodynamic solubility in FeSSIF. As to conditions: read-out: Therm_solubility. Type of series: physicochemical.

T1 sequence (Q12809 whole entry): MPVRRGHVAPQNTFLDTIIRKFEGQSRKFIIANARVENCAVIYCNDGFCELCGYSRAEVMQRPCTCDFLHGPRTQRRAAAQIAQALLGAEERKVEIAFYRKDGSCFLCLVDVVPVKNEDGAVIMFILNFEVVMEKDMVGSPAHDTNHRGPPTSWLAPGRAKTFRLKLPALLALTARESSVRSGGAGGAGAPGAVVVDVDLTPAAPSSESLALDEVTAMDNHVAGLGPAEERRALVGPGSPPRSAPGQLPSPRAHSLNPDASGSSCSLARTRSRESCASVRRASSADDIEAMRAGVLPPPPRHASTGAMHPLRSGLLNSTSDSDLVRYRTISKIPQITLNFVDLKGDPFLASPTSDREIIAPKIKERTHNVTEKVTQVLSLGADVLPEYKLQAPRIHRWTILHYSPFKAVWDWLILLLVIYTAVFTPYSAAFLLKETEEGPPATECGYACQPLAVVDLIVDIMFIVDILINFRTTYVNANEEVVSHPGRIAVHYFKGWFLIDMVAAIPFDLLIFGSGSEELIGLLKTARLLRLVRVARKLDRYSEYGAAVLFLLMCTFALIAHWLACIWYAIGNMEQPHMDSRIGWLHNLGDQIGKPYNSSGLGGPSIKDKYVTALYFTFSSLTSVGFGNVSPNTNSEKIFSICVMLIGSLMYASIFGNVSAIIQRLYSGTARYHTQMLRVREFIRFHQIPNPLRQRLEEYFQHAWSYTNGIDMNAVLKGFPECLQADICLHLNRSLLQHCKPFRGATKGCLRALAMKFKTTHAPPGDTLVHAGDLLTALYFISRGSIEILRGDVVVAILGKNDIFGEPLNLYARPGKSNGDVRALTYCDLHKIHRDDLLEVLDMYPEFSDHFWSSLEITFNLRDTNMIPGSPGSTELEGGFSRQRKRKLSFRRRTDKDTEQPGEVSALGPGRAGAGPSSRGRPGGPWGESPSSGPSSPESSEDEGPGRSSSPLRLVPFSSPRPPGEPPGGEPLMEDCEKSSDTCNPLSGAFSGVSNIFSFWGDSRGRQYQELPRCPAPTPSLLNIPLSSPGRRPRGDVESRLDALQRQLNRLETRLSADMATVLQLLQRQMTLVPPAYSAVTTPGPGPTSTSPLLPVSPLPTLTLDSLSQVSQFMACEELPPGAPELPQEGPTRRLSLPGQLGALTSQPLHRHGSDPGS

For `O=C(CCN1CCN(C(=O)OCc2cc(Cl)cc(Cl)c2)CC1)c1ccc2[nH]c(=O)oc2c1`, in series [1], the bioavailability was in the range of 43 to 83%. In series [2], this molecule had a solubility thermodynamic of 10 to 11 µg/mL (≈ 20.9 to 23 µM). Besides, the IC50 in series [3] came out at 2700 nM. Besides, the Drug absorption in series [4] stood at 81%.
Take `O=C(CCCc1c[nH]nn1)NC1CCN(C(=O)OCc2cc(Cl)cc(Cl)c2)CC1`: the IC50 in [5] was determined as 3.1 nM; in series [8], 20.9 µM; in [16], 9 nM; in series [21], 20 nM; in [22] it was 20 nM; in series [23], 20 nM. For the same molecule, the IC50 in series [24] was found to be 20 nM. The Drug absorption in series [4] turned out to be 43%. Besides, the microsomal CLint at 1 µM is 104 µL/min/mg in series [6] and 59 µL/min/mg in series [26]. In addition, the free fraction (fraction unbound) at 5 µM is 0.026 in series [7] and 0.04 in [25]. In series [9], the half-life is 318 min. For the same molecule, the clearance in series [10] is 16 mL/min/kg. Moreover, the Vd in series [11] amounted to 2.5 L/kg. The AUC in series [12] turned out to be 17 µM·h. In series [13], this molecule displayed a Cmax of 2.85 µM. The Tmax in series [14] amounted to 1.3 h. In addition, in [15], the bioavailability is 68%. The inhibition in vivo at 0.3 mg/kg in series [17], in series [18], in series [19] and in series [20] was 70 to 80% each time. The solubility thermodynamic in [27] was 126 µg/mL (≈ 286 µM).
On to `O=C(CCCc1c[nH]nn1)NC1CCN(C(=O)OCc2ccc(C(F)(F)F)cc2)CC1`, for which the IC50 in [5] stood at 39 nM. For the same molecule, the Drug absorption in [4] worked out at 35%.
With `O=C(CCCc1c[nH]nn1)NC1CCN(C(=O)OCc2ccc(Cl)cc2Cl)CC1`, the Drug absorption in series [4] stood at 43%.
With `O=C(CCc1c[nH]nn1)NC1CCN(C(=O)OCc2cc(Cl)cc(Cl)c2)CC1`, the microsomal CLint at 1 µM in series [6] is 75 µL/min/mg.
In series [2], `O=C(NCCN1CCN(C(=O)OCc2cc(Cl)cc(Cl)c2)CC1)c1c[nH]c(=O)o1` showed a solubility thermodynamic of 60 µg/mL (≈ 135 µM). In addition, the IC50 in series [5] was 370 nM. Further, the Drug absorption in series [4] is reported as 35%.
`O=C(NCCC1CCN(C(=O)OCc2cc(Cl)cc(Cl)c2)CC1)c1c[nH]c(=O)o1`: in [2], the solubility thermodynamic was 80 µg/mL (≈ 181 µM). In addition, the IC50 in series [5] was found to be 86 nM. In addition, the Drug absorption in [4] is 68%.
On to `CN(CCC1CCN(C(=O)OCc2cc(Cl)cc(Cl)c2)CC1)C(=O)c1c[nH]c(=O)o1`, for which the microsomal CLint at 1 µM in [6] turned out to be 235 µL/min/mg. Also, the fraction unbound at 5 µM in series [7] worked out at 0.005. In series [9], this molecule gave a half-life of 288 min. The molecule further came in with a clearance in series [10] of 12 mL/min/kg. Also, the Vd in series [11] came to 2.2 L/kg. Further, the AUC in series [12] stood at 25 µM·h. The molecule also yielded a Cmax in series [13] of 3.4 µM. The Tmax in series [14] was determined as 2.5 h. For the same molecule, the bioavailability in series [15] worked out at 80%.
On to `O=C(CCCc1c[nH]nn1)NC1CCN(C(=O)OCc2cc(F)cc(Cl)c2)CC1`, for which the Drug absorption in [4] is 35%.
On to `N#Cc1cc(Cl)cc(COC(=O)N2CCC(NC(=O)CCCc3c[nH]nn3)CC2)c1`, for which the IC50 in series [5] worked out at 7.7 nM. In addition, in series [4], the Drug absorption stood at 21%.
`CN(CCC1CCN(C(=O)OCc2cc(Cl)cc(Cl)c2)CC1)C(=O)c1c[nH]nn1`: the half-maximal inhibitory concentration (IC50) was found to be 150 nM in [5] and 8.6 µM in series [8]. Moreover, the Drug absorption in series [4] came out at 97%. In series [6], the microsomal CLint at 1 µM is 51 µL/min/mg.
Consider `CN(C(=O)CCCc1c[nH]nn1)C1CCN(C(=O)OCc2cc(Cl)cc(Cl)c2)CC1`, for which the Drug absorption in series [4] stood at 89%.
For `O=C(CCN1CCN(C(=O)OCC2CCCCC2)CC1)c1ccc2[nH]c(=O)oc2c1`, in series [5], the half-maximal inhibitory concentration (IC50) came out at 240 nM.
As to `Cn1cc(CCCC(=O)NC2CCN(C(=O)OCc3cc(Cl)cc(Cl)c3)CC2)nn1`, in series [5], the IC50 is 1370 nM.
On the same count and under the same terms, to `O=C(OCc1cc(Cl)cc(Cl)c1)N1CC(N2CCN(C(=O)c3ccc4[nH]c(=O)oc4c3)CC2)C1` belongs 3.9 nM; to `O=C(CCN1CCN(C(=O)OCC2CCCC2)CC1)c1ccc2[nH]c(=O)oc2c1`, 170 nM.
`O=C(NCC1(O)CCN(C(=O)OCc2cc(Cl)cc(Cl)c2)CC1)c1ccc2[nH]c(=O)oc2c1`: in series [5], the IC50 worked out at 8 nM.
For `O=C(CCN1CCN(C(=O)OCc2ccccc2)CC1)c1ccc2[nH]c(=O)oc2c1`, in series [5], the IC50 stood at 130 nM.
Take `O=C(NCCC1CN(C(=O)OCc2cc(Cl)cc(Cl)c2)CCO1)c1ccc2[nH]c(=O)oc2c1` (racemic): the IC50 in [5] is 10 nM.
For `O=C(OCc1cc(Cl)cc(Cl)c1)N1CCC(N2CCN(C(=O)c3ccc4[nH]c(=O)oc4c3)CC2)C1` (racemic), the concentration for half-maximal inhibition (IC50) in [5] worked out at 18 nM.
